In ChEMBL document CHEMBL2401735, “Synthesis and cytotoxicity of novel (thiazol-2-yl)hydrazine derivatives as promising anti-Candida agents” (Eur J Med Chem, 2013):
In brackets after ≈: the same amount, converted by molar mass.

Experiments:
Proteus mirabilis = assay: Antibacterial activity against Proteus mirabilis assessed as growth inhibition after 18 to 22 hrs by broth microdilution method; format: functional
Outline: (§1)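 Bacterial isolates subcultured for purity, identified conventionally. Broth microdilution per NCCLS in Mueller-Hinton II broth; plates with growth control (no compound) and medium-only control, incubated 18-22 h at 35 °C. MIC taken as lowest concentration giving complete growth inhibition by unaided eye.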

Staphylococcus aureus = assay: Antibacterial activity against Staphylococcus aureus assessed as growth inhibition after 18 to 22 hrs by broth microdilution method; format: functional; outline: as §1
[1] = system: Streptococcus alpha-hemolyticus; assay: Antibacterial activity against Streptococcus alpha-hemolyticus assessed as growth inhibition after 18 to 22 hrs by broth microdilution method
[Candida] sake = Anticandida activity against Candida sake clinical isolate assessed as growth inhibition after 24 hrs by broth microdilution method; format: functional; details: Fermentozyma sake
Outline: (§2)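 Clinical Candida isolates subcultured for purity and optimal growth before testing; compounds dissolved in DMSO. Broth microdilution per NCCLS in Sabouraud dextrose broth, serial dilutions, inoculum about 10³/mL, with growth control and medium-only control; 24 h incubation at 37 °C. MIC is the lowest concentration giving complete visible inhibition.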

Enterococcus faecalis = assay: Antibacterial activity against […] assessed as growth inhibition after 18 to 22 hrs by broth microdilution method; format: functional; outline: as §1
Pichia kudriavzevii = assay: Anticandida activity against Candida krusei clinical isolate assessed as growth inhibition after 24 hrs by broth microdilution method; format: functional; outline: as §2
Candida parapsilosis = assay: Anticandida activity against Candida parapsilosis clinical isolate assessed as growth inhibition after 24 hrs by broth microdilution method; format: functional; details: Lodderomyces parapsilosis; outline: as §2
Enterobacter sp. = assay: Antibacterial activity against Enterobacter spp. assessed as growth inhibition after 18 to 22 hrs by broth microdilution method; format: functional; outline: as §1
Candida tropicalis = assay: Anticandida activity against Candida tropicalis clinical isolate assessed as growth inhibition after 24 hrs by broth microdilution method; format: functional; outline: as §2
Staphylococcus warneri = assay: Antibacterial activity against Staphylococcus warneri assessed as growth inhibition after 18 to 22 hrs by broth microdilution method; format: functional; outline: as §1
Klebsiella oxytoca = assay: Antibacterial activity against Klebsiella oxytoca assessed as growth inhibition after 18 to 22 hrs by broth microdilution method; format: functional; outline: as §1
Candida albicans = assay: Anticandida activity against Candida albicans clinical isolate assessed as growth inhibition after 24 hrs by broth microdilution method; format: functional; outline: as §2
Escherichia coli = assay: Antibacterial activity against Escherichia coli assessed as growth inhibition after 18 to 22 hrs by broth microdilution method; format: functional; outline: as §1
Nakaseomyces glabratus = assay: Anticandida activity against Candida glabrata clinical isolate assessed as growth inhibition after 24 hrs by broth microdilution method; format: functional; outline: as §2

CCCCC/C(C)=N/Nc1nc(-c2ccc(Cl)cc2Cl)cs1 showed an MIC (Proteus mirabilis) of over 256 µg/mL, an MIC (Staphylococcus aureus) of over 256 µg/mL and an MIC [1] of over 256 µg/mL. For the same compound, the MIC ([Candida] sake) was 16 µg/mL (≈ 44.9 µM), the MIC (Enterococcus faecalis) was over 256 µg/mL and the MIC (Pichia kudriavzevii) was 4 µg/mL (≈ 11.2 µM). The MIC (Candida parapsilosis) was 16 µg/mL (≈ 44.9 µM), the MIC (Enterobacter sp.) was over 256 µg/mL and the MIC (Candida tropicalis) was 4 µg/mL (≈ 11.2 µM). For the same compound, the MIC (Staphylococcus warneri) was over 256 µg/mL, the MIC (Klebsiella oxytoca) was over 256 µg/mL and the MIC (Candida albicans) was 2 µg/mL (≈ 5.61 µM). For the same compound, the MIC (Escherichia coli) was over 256 µg/mL and the MIC (Nakaseomyces glabratus) was 2 µg/mL (≈ 5.61 µM).
Work on C/C(CC(C)C)=N\Nc1nc(-c2ccc(Cl)cc2Cl)cs1 yielded an MIC (Proteus mirabilis) of over 256 µg/mL, an MIC (Staphylococcus aureus) of over 256 µg/mL and an MIC [1] of over 256 µg/mL. The MIC ([Candida] sake) was 256 µg/mL (≈ 748 µM), the MIC (Enterococcus faecalis) was over 256 µg/mL and the MIC (Pichia kudriavzevii) was 256 µg/mL (≈ 748 µM). For the same compound, the MIC (Candida parapsilosis) was 256 µg/mL (≈ 748 µM), the MIC (Enterobacter sp.) was over 256 µg/mL and the MIC (Candida tropicalis) was 256 µg/mL (≈ 748 µM). For the same compound, the MIC (Staphylococcus warneri) was over 256 µg/mL, the MIC (Klebsiella oxytoca) was over 256 µg/mL and the MIC (Candida albicans) was 256 µg/mL (≈ 748 µM). The MIC (Escherichia coli) was over 256 µg/mL and the MIC (Nakaseomyces glabratus) was 128 µg/mL (≈ 374 µM).
Work on C=CCC/C(C)=N/Nc1nc(-c2ccc(Cl)cc2Cl)cs1 yielded an MIC (Proteus mirabilis) of over 256 µg/mL, an MIC (Staphylococcus aureus) of over 256 µg/mL and an MIC [1] of over 256 µg/mL. For the same compound, the MIC ([Candida] sake) was 256 µg/mL (≈ 752 µM), the MIC (Enterococcus faecalis) was over 256 µg/mL and the MIC (Pichia kudriavzevii) was 8 µg/mL (≈ 23.5 µM). It also gave an MIC (Candida parapsilosis) of 256 µg/mL (≈ 752 µM), an MIC (Enterobacter sp.) of over 256 µg/mL and an MIC (Candida tropicalis) of 8 µg/mL (≈ 23.5 µM). For the same compound, the MIC (Staphylococcus warneri) was over 256 µg/mL, the MIC (Klebsiella oxytoca) was over 256 µg/mL and the MIC (Candida albicans) was 2 µg/mL (≈ 5.88 µM). The MIC (Escherichia coli) was over 256 µg/mL and the MIC (Nakaseomyces glabratus) was 4 µg/mL (≈ 11.8 µM).
CCCC/C(CC)=N/Nc1nc(-c2ccc(Cl)cc2Cl)cs1 gave an MIC (Proteus mirabilis) of over 256 µg/mL, an MIC (Staphylococcus aureus) of over 256 µg/mL and an MIC [1] of over 256 µg/mL. For the same compound, the MIC ([Candida] sake) was 8 µg/mL (≈ 22.5 µM), the MIC (Enterococcus faecalis) was over 256 µg/mL and the MIC (Pichia kudriavzevii) was 4 µg/mL (≈ 11.2 µM). The MIC (Candida parapsilosis) was 8 µg/mL (≈ 22.5 µM), the MIC (Enterobacter sp.) was over 256 µg/mL and the MIC (Candida tropicalis) was 4 µg/mL (≈ 11.2 µM). It also gave an MIC (Staphylococcus warneri) of over 256 µg/mL, an MIC (Klebsiella oxytoca) of over 256 µg/mL and an MIC (Candida albicans) of 2 µg/mL (≈ 5.61 µM). For the same compound, the MIC (Escherichia coli) was over 256 µg/mL and the MIC (Nakaseomyces glabratus) was 4 µg/mL (≈ 11.2 µM).
CCCCCC/C(C)=N/Nc1nc(-c2ccc(Cl)cc2Cl)cs1 showed an MIC (Proteus mirabilis) of over 256 µg/mL, an MIC (Staphylococcus aureus) of over 256 µg/mL and an MIC [1] of over 256 µg/mL. The MIC ([Candida] sake) was 32 µg/mL (≈ 86.4 µM), the MIC (Enterococcus faecalis) was over 256 µg/mL and the MIC (Pichia kudriavzevii) was 4 µg/mL (≈ 10.8 µM). The MIC (Candida parapsilosis) was 32 µg/mL (≈ 86.4 µM), the MIC (Enterobacter sp.) was over 256 µg/mL and the MIC (Candida tropicalis) was 4 µg/mL (≈ 10.8 µM). It also gave an MIC (Staphylococcus warneri) of over 256 µg/mL, an MIC (Klebsiella oxytoca) of over 256 µg/mL and an MIC (Candida albicans) of 2 µg/mL (≈ 5.4 µM). The MIC (Escherichia coli) was over 256 µg/mL and the MIC (Nakaseomyces glabratus) was 4 µg/mL (≈ 10.8 µM).
With COc1ccc(-c2csc(NN=C(C)C)n2)c(OC)c1 the MIC (Proteus mirabilis) was over 256 µg/mL, the MIC (Staphylococcus aureus) was over 256 µg/mL and the MIC [1] was over 256 µg/mL. The MIC ([Candida] sake) was 256 µg/mL (≈ 879 µM), the MIC (Enterococcus faecalis) was over 256 µg/mL and the MIC (Pichia kudriavzevii) was 256 µg/mL (≈ 879 µM). It also gave an MIC (Candida parapsilosis) of 256 µg/mL (≈ 879 µM), an MIC (Enterobacter sp.) of over 256 µg/mL and an MIC (Candida tropicalis) of 256 µg/mL (≈ 879 µM). For the same compound, the MIC (Staphylococcus warneri) was over 256 µg/mL, the MIC (Klebsiella oxytoca) was over 256 µg/mL and the MIC (Candida albicans) was 128 µg/mL (≈ 439 µM). The MIC (Escherichia coli) was over 256 µg/mL and the MIC (Nakaseomyces glabratus) was 128 µg/mL (≈ 439 µM).
CC/C(C)=N/Nc1nc(-c2ccc(OC)cc2OC)cs1 was tested, and the MIC (Proteus mirabilis) was over 256 µg/mL, the MIC (Staphylococcus aureus) was over 256 µg/mL and the MIC [1] was over 256 µg/mL. For the same compound, the MIC ([Candida] sake) was 256 µg/mL (≈ 838 µM), the MIC (Enterococcus faecalis) was over 256 µg/mL and the MIC (Pichia kudriavzevii) was 256 µg/mL (≈ 838 µM). It also gave an MIC (Candida parapsilosis) of 256 µg/mL (≈ 838 µM), an MIC (Enterobacter sp.) of over 256 µg/mL and an MIC (Candida tropicalis) of 256 µg/mL (≈ 838 µM). It also gave an MIC (Staphylococcus warneri) of over 256 µg/mL, an MIC (Klebsiella oxytoca) of over 256 µg/mL and an MIC (Candida albicans) of 64 µg/mL (≈ 210 µM). The MIC (Escherichia coli) was over 256 µg/mL and the MIC (Nakaseomyces glabratus) was 128 µg/mL (≈ 419 µM).
CCC/C(C)=N/Nc1nc(-c2ccc(OC)cc2OC)cs1 gave an MIC (Proteus mirabilis) of over 256 µg/mL, an MIC (Staphylococcus aureus) of over 256 µg/mL and an MIC [1] of over 256 µg/mL. For the same compound, the MIC ([Candida] sake) was 256 µg/mL (≈ 801 µM), the MIC (Enterococcus faecalis) was over 256 µg/mL and the MIC (Pichia kudriavzevii) was 256 µg/mL (≈ 801 µM). For the same compound, the MIC (Candida parapsilosis) was 256 µg/mL (≈ 801 µM), the MIC (Enterobacter sp.) was over 256 µg/mL and the MIC (Candida tropicalis) was 256 µg/mL (≈ 801 µM). For the same compound, the MIC (Staphylococcus warneri) was over 256 µg/mL, the MIC (Klebsiella oxytoca) was over 256 µg/mL and the MIC (Candida albicans) was 128 µg/mL (≈ 401 µM). The MIC (Escherichia coli) was over 256 µg/mL and the MIC (Nakaseomyces glabratus) was 128 µg/mL (≈ 401 µM).
In the case of CCC(CC)=NNc1nc(-c2ccc(OC)cc2OC)cs1, the MIC (Proteus mirabilis) was over 256 µg/mL, the MIC (Staphylococcus aureus) was over 256 µg/mL and the MIC [1] was over 256 µg/mL. It also gave an MIC ([Candida] sake) of 256 µg/mL (≈ 801 µM), an MIC (Enterococcus faecalis) of over 256 µg/mL and an MIC (Pichia kudriavzevii) of 256 µg/mL (≈ 801 µM). It also gave an MIC (Candida parapsilosis) of 256 µg/mL (≈ 801 µM), an MIC (Enterobacter sp.) of over 256 µg/mL and an MIC (Candida tropicalis) of 256 µg/mL (≈ 801 µM). It also gave an MIC (Staphylococcus warneri) of over 256 µg/mL, an MIC (Klebsiella oxytoca) of over 256 µg/mL and an MIC (Candida albicans) of 128 µg/mL (≈ 401 µM). It also gave an MIC (Escherichia coli) of over 256 µg/mL and an MIC (Nakaseomyces glabratus) of 128 µg/mL (≈ 401 µM).
For COc1ccc(-c2csc(N/N=C(\C)CC(C)C)n2)c(OC)c1, the MIC (Proteus mirabilis) was over 256 µg/mL, the MIC (Staphylococcus aureus) was over 256 µg/mL and the MIC [1] was over 256 µg/mL. For the same compound, the MIC ([Candida] sake) was 256 µg/mL (≈ 768 µM), the MIC (Enterococcus faecalis) was over 256 µg/mL and the MIC (Pichia kudriavzevii) was 256 µg/mL (≈ 768 µM). For the same compound, the MIC (Candida parapsilosis) was 256 µg/mL (≈ 768 µM), the MIC (Enterobacter sp.) was over 256 µg/mL and the MIC (Candida tropicalis) was 256 µg/mL (≈ 768 µM). For the same compound, the MIC (Staphylococcus warneri) was over 256 µg/mL, the MIC (Klebsiella oxytoca) was over 256 µg/mL and the MIC (Candida albicans) was 128 µg/mL (≈ 384 µM). For the same compound, the MIC (Escherichia coli) was over 256 µg/mL and the MIC (Nakaseomyces glabratus) was 128 µg/mL (≈ 384 µM).
With C=CCC/C(C)=N/Nc1nc(-c2ccc(OC)cc2OC)cs1 the MIC (Proteus mirabilis) was over 256 µg/mL, the MIC (Staphylococcus aureus) was over 256 µg/mL and the MIC [1] was over 256 µg/mL. For the same compound, the MIC ([Candida] sake) was 256 µg/mL (≈ 772 µM), the MIC (Enterococcus faecalis) was over 256 µg/mL and the MIC (Pichia kudriavzevii) was 256 µg/mL (≈ 772 µM). For the same compound, the MIC (Candida parapsilosis) was 256 µg/mL (≈ 772 µM), the MIC (Enterobacter sp.) was over 256 µg/mL and the MIC (Candida tropicalis) was 256 µg/mL (≈ 772 µM). The MIC (Staphylococcus warneri) was over 256 µg/mL, the MIC (Klebsiella oxytoca) was over 256 µg/mL and the MIC (Candida albicans) was 64 µg/mL (≈ 193 µM). For the same compound, the MIC (Escherichia coli) was over 256 µg/mL and the MIC (Nakaseomyces glabratus) was 128 µg/mL (≈ 386 µM).
